Results: PubChem BioAssay
Inconclusive results are not listed.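 The calls were made as follows, unless noted: active = cell viability at or below a set limit in both duplicate runs, the limit being the all-compound median minus 4 SD (cut at about 23% in these data, passing the limit was not always enough); inconclusive = no clear call, values can overlap the other calls; inactive = the rest.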

Columns and labels:
[1] = OD615 S. cerevisiae growth inhibition, permissive medium, pilot counter-assay, permissive growth control for S. cerevisiae lifespan shortening project (AID 705;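 active = growth inhibition above 25% in both replicates, a cutoff set 3 SD above the mean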); conditions: OD615, 24 h, at 10 µM, active compounds read high
Method in brief: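 Material: engineered DeaD yeast; Compound: one dose 10 µM, DMSO 0.25% final; Detection: absorbance (optical density) at 615 nm; Buffer or medium: permissive raffinose/galactose medium; Timing: 24 h exposure, 30 °C.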

[2] = Restrictive medium S. cerevisiae growth inhibition, OD615, pilot screen of yeast lifespan reduction project, restrictive growth control (AID 706;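 active = growth inhibition above a set limit, 3 SD over mean compound inhibition, in both replicates, cut at about 43% in these data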;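 also: modified DeaD lifespan yeast strain shifted to restrictive glucose medium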); conditions: OD615, 48 h, at 10 µM, active compounds read high
Method in brief: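 Buffer or medium: restrictive glucose medium (CSMM-D); test system: modified S. cerevisiae; doses: single dose of 10 µM compound final, 0.25% DMSO; schedule: 48 h compound exposure at 30 °C; detection: absorbance (optical density) measured at 615 nm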

[3] = viability gain of MRP-1-high H69AR cells under doxorubicin, pilot screen, MRP-1 activator project, CellTiter-Glo, duplicate (AID 807;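 active = viability increase at or above a cutoff of the median across tested compounds plus 3 SD, cut at about 8.5% in these data, passing the limit was not always enough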;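 also: compound pretreatment 18-22 h then 72 h combined with doxorubicin; 0% = doxorubicin alone and 100% = vehicle without doxorubicin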); conditions: H69AR viability with doxorubicin, CellTiter-Glo luminescence; at 10 µM; active compounds read high
[4] = growth suppression of beta-catenin knockout HCT116, pilot screen, human colon tumor cells (AID 823); conditions: CellTiter-Glo, 60 h, at 10 µM, active compounds read low;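 also: 0% = wells killed by 20 µM Hyamine and 100% = untreated DMSO cell wells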
[5] = growth suppression of PTEN-deleted HCT116, pilot screen, cell-based, HCT116 clonal line, CellTiter-Glo (AID 824;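 active = viability at or below 27.92% in each of two runs, the all-compound median minus 4 SD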;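 also: 0% = 20 µM Hyamine control and 100% = vehicle cell control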); conditions: 60 h, at 10 µM, active compounds read low
[6] = inhibitors of the yeast RAM network, pilot screen, dse1pr::URA3 reporter, 5-FOA selection (AID 869;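 active = inhibition over a set limit, the all-compound mean plus 3 SD, in both replicate runs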;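 also: 0% = DMSO wells with no growth and 100% = 10 µM 1-NA-PP1 with full growth; RAM network block rescues cells from 5-FOA so hits raise OD615 growth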); conditions: S. cerevisiae dse1pr::URA3 5-FOA growth, OD615, 2 d; at 10 µM; active compounds read high; strain carries analog-sensitive mutant Cbk1 kinase
[7] = RAM signaling pathway blockade in yeast – S. cerevisiae, Pdr1DBD-CYC8 efflux-inhibited sensitized strain, primary screen (AID 1298;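 active = RAM network inhibition above 8.4% in each of two replicates, 3 SD over the compound average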;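 also: 0% = DMSO untreated cells without growth and 100% = 10 µM 1-NA-PP1 full growth; higher means more yeast growth rescued from 5-FOA killing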); conditions: S. cerevisiae cbk1-as DSE1-URA3 strain, 5-FOA growth OD615, 2 d; at 50 µM; active compounds read high

COc1ccc(C(=O)NCCSCc2ccco2)cc1OC
inactive: growth inhibition [1] -9.5% | growth inhibition [2] 5.73% | viability increase [3] -4.86% | viability [4] 98.2% | viability [5] 95.6% | inhibition [6] 1% | RAM network inhibition [7] 5.47%

Cc1cc(Nc2ccc(F)cc2Cl)n2ncnc2n1
inactive: growth inhibition [1] -7.73% | growth inhibition [2] 2.61% | viability increase [3] -2.45% | viability [4] 103% | viability [5] 95.1% | inhibition [6] -0.7% | RAM network inhibition [7] 1.89%

NC(=O)CSc1nnc(Cn2c(=O)sc3ccccc32)n1-c1ccccc1
inactive: growth inhibition [1] -6.81% | growth inhibition [2] -0.84% | viability increase [3] -0.83% | viability [4] 98.5% | viability [5] 96.8% | inhibition [6] 2.02% | RAM network inhibition [7] 2.47%

N#C/C(=C1/CCCCCN1)c1nnc2n1CCCCC2
inactive: growth inhibition [1] -8.48% | growth inhibition [2] 2.4% | viability increase [3] -1.1% | viability [4] 102% | viability [5] 101% | inhibition [6] 0.985% | RAM network inhibition [7] 3.24%

Cc1cc(Nc2ccc(F)cc2Cl)n2nc(C)nc2n1
inactive: growth inhibition [1] -9.76% | growth inhibition [2] -13% | viability increase [3] -0.59% | viability [4] 109% | viability [5] 99.6% | inhibition [6] 1.51% | RAM network inhibition [7] 2.31%

COc1ccc(C2C(C(=O)N3CCCCC3)CCC(=O)N2c2cc(OC)c(OC)c(OC)c2)cc1 (configuration not stated)
inactive: growth inhibition [1] -15% | growth inhibition [2] -5.94% | viability increase [3] -7.12% | viability [4] 100% | viability [5] 89% | inhibition [6] 0.98% | RAM network inhibition [7] 5.22%

CCC(CC)C(=O)Nc1ccccc1NC(C)=O
inactive: growth inhibition [1] -3.13% | growth inhibition [2] 0.295% | viability increase [3] 0.4% | viability [4] 99.8% | viability [5] 98% | inhibition [6] 0.36% | RAM network inhibition [7] 4.35%

COc1ccc(C2CC(c3ccc(Cl)cc3)n3nc(N)nc3N2)cc1 (configuration not stated)
inactive: growth inhibition [1] -5.72% | growth inhibition [2] 10.7% | viability increase [3] 2.46% | viability [4] 100% | viability [5] 95.1% | inhibition [6] 3.23% | RAM network inhibition [7] 4.44%

O=C(CCCN1C(=O)c2ccccc2C1=O)Nc1ccccc1C(=O)N1CCOCC1
inactive: growth inhibition [1] -5.06% | growth inhibition [2] 2.61% | viability increase [3] 0.44% | viability [4] 102% | viability [5] 103% | inhibition [6] 0.11% | RAM network inhibition [7] 3.36%

Cc1nc2ccc(NC(=O)c3ccc(S(=O)(=O)N4CCOCC4)cc3)cc2s1
inactive: growth inhibition [1] -2.22% | growth inhibition [2] -2.84% | viability increase [3] 0.28% | viability [4] 95.3% | viability [5] 93.8% | inhibition [6] 3.07% | RAM network inhibition [7] 4.83%

NS(=O)(=O)c1ccc(CCNC(=O)NC2(C(F)(F)F)Oc3ccccc3O2)cc1
inactive: growth inhibition [1] -2.1% | growth inhibition [2] -6.81% | viability increase [3] -6.42% | viability [4] 63.4% | viability [5] 80.3% | inhibition [6] 0.12% | RAM network inhibition [7] 3.68%

COc1ccc(-n2c(Cc3cccn3C)nnc2SCC(=O)NC2CCCC2)cc1
inactive: growth inhibition [1] -6.13% | growth inhibition [2] 5.99% | viability increase [3] 0.53% | viability [4] 94.1% | viability [5] 92.4% | inhibition [6] 0.835% | RAM network inhibition [7] 3.89%

COc1ccc(S(=O)(=O)Cc2ccc(C(=O)N3CCc4ccccc4C3)o2)cc1
inactive: growth inhibition [1] -5.74% | growth inhibition [2] -5.21% | viability increase [3] -0.44% | viability [4] 92.7% | viability [5] 94.1% | inhibition [6] 0.315% | RAM network inhibition [7] 7.28%

CCn1ccc(C(=O)Nc2ccc(Cl)cn2)n1
inactive: growth inhibition [1] -9.65% | growth inhibition [2] 11.6% | viability increase [3] -1.34% | viability [4] 93.6% | viability [5] 93.9% | inhibition [6] 1.48% | RAM network inhibition [7] 3.03%

CC(=O)N1CCc2cc(S(=O)(=O)Nc3ccccc3N3CCN(C)CC3)ccc21
inactive: growth inhibition [1] -7.73% | growth inhibition [2] -1.75% | viability increase [3] -1.49% | viability [4] 94.8% | viability [5] 85.8% | inhibition [6] 1.71% | RAM network inhibition [7] 0.62%

O=C(c1oc(=O)c2ccccc2c1-c1ccccc1)N1CCC(O)CC1
inactive: growth inhibition [1] -2.27% | growth inhibition [2] -0.17% | viability increase [3] -2.96% | viability [4] 97.6% | viability [5] 91.6% | inhibition [6] 1.25% | RAM network inhibition [7] 1.92%

O=C1C2CCCN2C(c2ccc(Br)cc2)N1c1ccc(F)cc1 (configuration not stated)
inactive: growth inhibition [1] -4.66% | growth inhibition [2] -3.76% | viability increase [3] -3.07% | viability [4] 94.2% | viability [5] 90% | inhibition [6] 2.89% | RAM network inhibition [7] 9.1%

CCn1c(CNC(=O)C(C)(C)C)nc2ccccc21
inactive: growth inhibition [1] -13.2% | growth inhibition [2] -10.8% | viability increase [3] -1.1% | viability [4] 104% | viability [5] 101% | inhibition [6] 1.73% | RAM network inhibition [7] 1.9%

COc1cccc(-c2nc(CS(=O)(=O)CC(=O)NCc3ccccc3)c(C)o2)c1
inactive: growth inhibition [1] 6.62% | growth inhibition [2] 8.33% | viability increase [3] -0.84% | viability [4] 94.8% | viability [5] 88.1% | inhibition [6] 1.4% | RAM network inhibition [7] 3.28%

CC1CCN(c2nc3c(c(=O)[nH]c(=O)n3C)n2Cc2ccccc2Cl)CC1
inactive: growth inhibition [1] -10.2% | growth inhibition [2] -20.9% | viability increase [3] -6.47% | viability [4] 87.6% | viability [5] 72% | inhibition [6] 2.75% | RAM network inhibition [7] 9.67%

CC(=O)NC(NC(C)=O)c1ccc(N(C)C)cc1
inactive: growth inhibition [1] 2.72% | growth inhibition [2] 16.3% | viability increase [3] -0.12% | viability [4] 100% | viability [5] 100% | inhibition [6] -0.22% | RAM network inhibition [7] -0.26%

CC1=CCC2C(=O)N(c3ccc(C)c(Br)c3)C(=O)C2C1 (configuration not stated)
inactive: growth inhibition [1] 5.96% | growth inhibition [2] -0.835% | viability increase [3] 0.55% | viability [4] 99.5% | viability [5] 95.4% | inhibition [6] 0.08% | RAM network inhibition [7] 0%

Cc1nn(-c2ccccc2)c2sc(C(=O)OCN3C(=O)c4ccccc4C3=O)cc12
inactive: growth inhibition [1] -8.01% | growth inhibition [2] -6.25% | viability increase [3] -3.32% | viability [4] 83.6% | viability [5] 85.2% | inhibition [6] 2.55% | RAM network inhibition [7] 4.24%

CN(Cc1ccco1)C(=O)C(Cc1ccccc1)NS(=O)(=O)c1ccc2c(c1)CCC(=O)N2 (configuration not stated)
inactive: growth inhibition [1] -11.9% | growth inhibition [2] -12.3% | viability increase [3] -4.4% | viability [4] 94.9% | viability [5] 84.4% | inhibition [6] 2.2% | RAM network inhibition [7] 3.45%

O=C(NCCCN1CCCCC1)C1(S(=O)(=O)c2ccc(Cl)cc2)CC1
inactive: growth inhibition [1] -12.4% | growth inhibition [2] -14% | viability increase [3] -1.07% | viability [4] 103% | viability [5] 97.2% | inhibition [6] 1.6% | RAM network inhibition [7] 2.82%

O=C(Oc1c(Cl)cc(Cl)c2cccnc12)N1CCOCC1
inactive: growth inhibition [1] -1.54% | growth inhibition [2] 2.49% | viability increase [3] -2.13% | viability [4] 99.7% | viability [5] 95.3% | inhibition [6] 0.74% | RAM network inhibition [7] 0.25%

Cc1ccc2cc(CCNC(=O)C(C)(C)C)c(=O)[nH]c2c1
inactive: growth inhibition [1] -5.49% | growth inhibition [2] -13.2% | viability increase [3] 0.4% | viability [4] 105% | viability [5] 97.5% | inhibition [6] 0.125% | RAM network inhibition [7] 3.53%

CCOc1ccc(-n2c(Cc3cc(=O)[nH]c(=O)[nH]3)nnc2SCc2cccnc2)cc1
inactive: growth inhibition [1] 2.83% | growth inhibition [2] 5.83% | viability increase [3] 1.08% | viability [4] 107% | viability [5] 105% | inhibition [6] 1.84% | RAM network inhibition [7] 0.84%

c1ccc2c(c1)nc(N1CCOCC1)c1nnnn12
inactive: growth inhibition [1] -7.82% | growth inhibition [2] -4.7% | viability increase [3] -3.18% | viability [4] 109% | viability [5] 103% | inhibition [6] 1.38% | RAM network inhibition [7] 10.4%

CC1CCCCN1Cc1nc2c(c(=O)n(C)c(=O)n2C)n1Cc1c(F)cccc1Cl (configuration not stated)
inactive: growth inhibition [1] 1.95% | growth inhibition [2] -6.45% | viability increase [3] -3.05% | viability [4] 78.6% | viability [5] 79.2% | inhibition [6] 1.46% | RAM network inhibition [7] 0.66%

O=C(NCc1ccccn1)c1nnc(Cc2ccc(Cl)cc2)o1
inactive: growth inhibition [1] -1.48% | growth inhibition [2] 2.66% | viability increase [3] 1.55% | viability [4] 108% | viability [5] 103% | inhibition [6] 0.515% | RAM network inhibition [7] -1.46%

Cc1ccc(S(=O)(=O)N2CCN(C(=O)CN3CCCC3)C2)cc1
inactive: growth inhibition [1] -15.1% | growth inhibition [2] -11.2% | viability increase [3] -0.87% | viability [4] 92.4% | viability [5] 100% | inhibition [6] 1.62% | RAM network inhibition [7] 8.99%

CCOC(=O)c1c2n(c3c(NCc4ccccc4)ncnc13)CCCC2
inactive: growth inhibition [1] -11.4% | growth inhibition [2] -10.9% | viability increase [3] -7.91% | viability [4] 83.6% | viability [5] 78.7% | inhibition [6] 1.23% | RAM network inhibition [7] 2.51%

CCN(CC)CCCNC(=O)c1cc(-c2ccc(O)cc2)on1
inactive: growth inhibition [1] -14.6% | growth inhibition [2] 9.75% | viability increase [3] -3.12% | viability [4] 99.1% | viability [5] 96.1% | inhibition [6] 1.24% | RAM network inhibition [7] 1.77%

Cn1c(C(=O)N2CCN(c3ncccn3)CC2)cc2c(=O)n(C)c3ccccc3c21
inactive: growth inhibition [1] 6.33% | growth inhibition [2] 8.57% | viability increase [3] 2.83% | viability [4] 105% | viability [5] 97.2% | inhibition [6] 1.92% | RAM network inhibition [7] -0.01%

O=C(Oc1ccc2c(=O)c(Cl)coc2c1)c1ccncc1
inactive: growth inhibition [1] -0.185% | growth inhibition [2] 7.12% | viability increase [3] -4.3% | viability [4] 90.4% | viability [5] 99.2% | inhibition [6] 0.015% | RAM network inhibition [7] -0.99%
